Test [1] concerns the target T1, Carbonyl reductase [NADPH] 3 (Homo sapiens) (UniProt O75828).
T1 sequence (whole entry): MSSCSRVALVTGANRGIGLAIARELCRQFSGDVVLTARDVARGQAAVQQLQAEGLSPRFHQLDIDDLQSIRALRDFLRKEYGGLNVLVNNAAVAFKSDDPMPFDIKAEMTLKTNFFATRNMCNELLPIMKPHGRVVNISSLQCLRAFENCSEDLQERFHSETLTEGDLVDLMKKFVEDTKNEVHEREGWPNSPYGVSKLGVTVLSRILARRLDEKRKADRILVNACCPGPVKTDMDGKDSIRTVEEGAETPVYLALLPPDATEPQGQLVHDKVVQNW
Description: Binding affinity to human recombinant carbonyl reductase 3 expressed in Escherichia coli assessed as thermal shift by differential scanning fluorimetry in absence of cofactor. Summed up: (§1)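 Thermal-shift (DSF) binding assay with purified recombinant catalytic domains or proteins carrying an N- or C-terminal His6 tag or GST fusion. Purity was >95% by SDS/PAGE and identity was confirmed by MS. Protein was at 2 µM final in 10 mM HEPES pH 7.5 and 150 mM NaCl. Tm shift is reported, with 2 °C as the threshold for binding.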

Test [2] addresses T1, Carbonyl reductase [NADPH] 3 (Homo sapiens). Description: Binding affinity to human recombinant carbonyl reductase 3 expressed in Escherichia coli assessed as thermal shift by differential scanning fluorimetry in presence of NADP+. Summed up: as §1
For test [3], the target named is T2, Carbonyl reductase [NADPH] 1 (Homo sapiens) (UniProt P16152).
T2 sequence (whole entry): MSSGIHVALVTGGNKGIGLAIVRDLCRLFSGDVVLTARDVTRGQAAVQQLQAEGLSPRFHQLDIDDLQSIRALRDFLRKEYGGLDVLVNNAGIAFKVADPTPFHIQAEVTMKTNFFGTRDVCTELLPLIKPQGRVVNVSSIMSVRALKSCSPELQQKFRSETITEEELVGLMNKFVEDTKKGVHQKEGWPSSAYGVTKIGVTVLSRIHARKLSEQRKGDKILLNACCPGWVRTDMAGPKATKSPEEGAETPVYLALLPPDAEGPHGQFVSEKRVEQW
Description: Binding affinity to human recombinant carbonyl reductase 1 expressed in Escherichia coli assessed as thermal shift by differential scanning fluorimetry in presence of NADPH. Summed up:
as §1

Test [4] has as its target T3, Carbonyl reductase [NADPH] 1 (Homo sapiens, UniProt P16152).
T3 sequence (P16152 whole entry): T2 sequence (whole entry)
Nature of the test: Binding affinity to human recombinant carbonyl reductase 1 expressed in Escherichia coli assessed as NADPH oxidation using isatin as substrate. In a few lines:
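Purified recombinant CBR1 (200 nM) and NADPH were added to compound in 50 mM sodium phosphate, pH 6.8, 1 mM MgCl2. NADPH oxidation was followed as the fluorescence decrease at 460 nm (excitation 355 nm). Rates came from linear regression after normalising to the fluorescence rise at injection. Compounds were titrated at two isatin levels, with no-protein background subtracted. Sigmoidal fit gave IC50, then Ki from the isatin concentration.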

The target in test [5] is T2, Carbonyl reductase [NADPH] 1 (Homo sapiens). Description: Binding affinity to human recombinant carbonyl reductase 1 expressed in Escherichia coli assessed as thermal shift by differential scanning fluorimetry in presence of NADP+. In a few lines:
as §1

Test [6] has the same target. Nature of the test: Binding affinity to human recombinant carbonyl reductase 1 expressed in Escherichia coli assessed as NADPH oxidation at 200 uM relative to isatin. Summed up:
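Substrate test used 200 nM purified CBR1 and 200 µM NADPH, injected onto compound at 200 µM in 50 mM sodium phosphate pH 6.8 with 1 mM MgCl2. NADPH oxidation was read as the fluorescence decrease at 460 nm (excitation 355 nm). Rate came from linear regression after normalizing to the fluorescence rise on injection. Run in triplicate and expressed as % of the isatin rate.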

Test [7] deals with T1, Carbonyl reductase [NADPH] 3 (Homo sapiens). Nature of the test: Binding affinity to human recombinant carbonyl reductase 3 expressed in Escherichia coli assessed as thermal shift by differential scanning fluorimetry in presence of NADPH. In a few lines:
as §1

Test [8] concerns the target T2, Carbonyl reductase [NADPH] 1 (Homo sapiens). Nature of the test: Binding affinity to human recombinant carbonyl reductase 1 expressed in Escherichia coli assessed as thermal shift by differential scanning fluorimetry in absence of cofactor. Summed up: as §1

Consider seven compounds from ChEMBL document CHEMBL1140872, “Discovery of a potent and selective inhibitor for human carbonyl reductase 1 from propionate scanning applied to the macrolide zearalenone” (Bioorg Med Chem, 2009).

A value given as a limit tells only on which side of the number the result lay.

For `COc1cc(O)c2c(c1)oc(=O)c1c3cc(O)c(O)cc3oc21` [WEDELOLACTONE], the Tm in test [1] is less than 2 °C; in test [2], less than 2 °C; in test [3] it was less than 2 °C; in test [5], 5.1 °C; in test [7], less than 2 °C; in test [8], 2 °C. Moreover, in test [4], the half-maximal inhibitory concentration (IC50) is 3.78 µM. Besides, the Ki in test [4] was 0.6 µM. The Activity in test [6] was 5.8%.
On to `O=C1C[C@@H](c2ccc(O)cc2)Oc2cc(O)cc(O)c21` [NARINGENIN], for which the Tm in test [1] was less than 2 °C; in test [2], less than 2 °C; in test [3] it was less than 2 °C; in test [5] it was 2.3 °C; in test [7] it was less than 2 °C; in test [8], less than 2 °C. In addition, in test [4], the IC50 amounted to 21.5 µM. Besides, the Ki in test [4] came out at 3.43 µM. In test [6], the Activity is 4.7%.
In the case of `O=c1cc(-c2ccccc2)oc2cc(O)cc(O)c12` [CHRYSIN], the Tm in test [1] was less than 2 °C; in test [2], less than 2 °C; in test [3] it was less than 2 °C; in test [5], 4.6 °C; in test [7], less than 2 °C; in test [8], less than 2 °C. Further, in test [4], the IC50 was 0.67 µM. The Ki in test [4] was found to be 0.11 µM. Besides, the Activity in test [6] came to 16.3%.
For `COc1ccc(-c2coc3cc(O)cc(O)c3c2=O)cc1` [BIOCHANIN], the Tm in test [1] was less than 2 °C; in test [2], less than 2 °C; in test [3], less than 2 °C; in test [5] it was 2.7 °C; in test [7] it was less than 2 °C; in test [8] it was less than 2 °C. Moreover, the IC50 in test [4] stood at 12.7 µM. The Ki in test [4] worked out at 2.03 µM. For the same compound, the Activity in test [6] is 9.3%.
Regarding `O=c1c(-c2ccc(O)cc2)coc2cc(O)cc(O)c12`, the melting temperature (Tm) in test [1], in test [2], in test [3], in test [5], in test [7] and in test [8] was less than 2 °C in each case.
Consider `O=c1c(O)c(-c2ccc(O)c(O)c2)oc2cc(O)cc(O)c12`, for which the Tm in test [1], in test [2], in test [3], in test [5], in test [7] and in test [8] was less than 2 °C throughout.
In the case of `Oc1cc(Cl)ccc1Oc1ccc(Cl)cc1Cl` [TRICLOSAN], the Tm was less than 2 °C in test [1]; less than 2 °C in test [2]; less than 2 °C in test [3]; 3.4 °C in test [5]; less than 2 °C in test [7]; less than 2 °C in test [8]. For the same compound, the half-maximal inhibitory concentration (IC50) in test [4] was found to be 0.4 µM. Moreover, the Ki in test [4] stood at 0.06 µM.
